A selection: hits, their analogues and other compounds. The true share with any hit is near 1.9%.
CHRM4 antagonist – antagonists of human muscarinic M4 receptor (CHRM4); P08173; CHO-hM4 cells, ACh EC80, Fluo-8 calcium fluorescence; inhibition, % at 3 µM; 360,000 compounds, 0.73% hits;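 active = inhibition above its plate's cutoff, the mean inhibition of sample wells plus 3 SD, cut at about 27% in these data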
CHRM5 agonist – CHRM5 agonism in calcium assay; P08912; CHO-K1 hM5 cells, Fluo-8 calcium fluorescence; 0% DMSO wells, 100% maximal acetylcholine response; activation, % at 3 µM; 360,000 compounds, 0.19% hits;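 active = activation above the run's mean over test compounds plus 3 SD, cut at about 23% in these data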;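 also: signal is peak over basal fluorescence ratio across the kinetic read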
Target sequence (P08912 whole entry, looked up): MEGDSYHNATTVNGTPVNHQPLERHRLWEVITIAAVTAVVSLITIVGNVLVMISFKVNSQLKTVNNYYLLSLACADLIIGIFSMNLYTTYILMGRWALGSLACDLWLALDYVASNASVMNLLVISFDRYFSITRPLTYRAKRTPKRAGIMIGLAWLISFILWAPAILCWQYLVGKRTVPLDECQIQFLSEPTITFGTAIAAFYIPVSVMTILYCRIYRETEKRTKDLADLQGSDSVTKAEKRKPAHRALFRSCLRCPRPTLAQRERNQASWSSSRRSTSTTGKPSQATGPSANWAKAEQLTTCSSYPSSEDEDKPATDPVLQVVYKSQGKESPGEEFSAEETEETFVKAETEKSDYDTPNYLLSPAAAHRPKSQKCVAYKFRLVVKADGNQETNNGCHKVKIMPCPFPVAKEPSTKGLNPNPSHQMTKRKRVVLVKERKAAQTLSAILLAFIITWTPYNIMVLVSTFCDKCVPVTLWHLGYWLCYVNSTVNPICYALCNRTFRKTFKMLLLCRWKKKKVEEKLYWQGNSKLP
CHRM5 PAM – potentiates acetylcholine response at human M5 receptor; CHO-K1 hM5, Fluo-8 calcium, ACh EC20 PAM; 0% = ACh EC20, 100% = ACh EC100; activation, % at 3 µM; 360,000 compounds, 0.3% hits; AID 624038;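 active = activation above the run cutoff, the mean activation of all test compounds plus 3 SD, cut at about 18% in these data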
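System: CHO-K1 hM5 cells. Reagent: acetylcholine, EC20 level. Compound dosing: single dose, 3 µM nominal final test concentration. Timing: Post-acetylcholine fluorescence recording 140 s. Detection: Fluo-8 calcium fluorescence. Read-out: % activation, ACh-normalized. Benchmarks: ACh EC20 and EC100 wells. Repeats: singlicate, one well per test compound.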
M4 PAM – CHRM4 positive allosteric modulation. P08173. CHO-K1 hM4/Gqi5, Fluo-8 calcium fluorescence, ACh EC20; 0% = ACh EC20, 100% = maximal ACh. activation, % at 3 µM. 360,000 compounds, 0.4% hits;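 active = activation above its plate's cutoff, the mean activation of sample wells plus 3 SD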
CHRM4 agonist – agonists of human muscarinic M4 receptor (CHRM4) | 360,000 compounds, 0.14% hits | activation, % at 3 µM | P08173 | CHO-K1 hM4/Gqi5, Fluo-8 calcium fluorescence; vehicle 0%, full acetylcholine response 100%;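 active = activation above the run mean over all test wells plus 3 SD, cut at about 32% in these data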;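 also: peak over basal fluorescence ratio per well then scaled between controls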
CHRM5 antagonist – antagonists of human muscarinic M5 receptor (CHRM5) | P08912 | CHO-hM5 cells, Fluo-8 calcium fluorescence, ACh EC80 | inhibition, % at 3 µM | 360,000 compounds, 0.59% hits | AID 624040;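 active = inhibition above a per-plate cutoff, the mean of that plate's test compounds plus 3 SD, cut at about 27% in these data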
Large screens that a line does not name were inactive.

COc1cccc(CNCCc2c[nH]c3ccccc23)c1OCc1ccccc1	CHRM4 agonist 38, CHRM5 antagonist 29
CCOc1cc(-c2noc(CCC(=O)NCC3CCCO3)n2)ccc1OC (centres undefined)	none
O=C(OCn1ncc(Cl)c(Cl)c1=O)c1cccc(C(F)(F)F)c1	CHRM4 antagonist 58
CC(C)c1ccc(/C=C/C(=O)NC(=S)Nc2ccc(CN3CCOCC3)cc2)cc1	CHRM5 antagonist 40.6
COc1ccc(-c2nc3c4ccccc4ccn3c2Cc2ccccc2C(F)(F)F)cc1OC	none
COc1cc(CN2C[C@@H](CO)O[C@@H](n3cnc4c(NCC(C)C)ncnc43)C2)cc(OC)c1OC	M4 PAM 16.8
CC(=O)Nc1ccc(Sc2ccc([N+](=O)[O-])o2)cc1	none
COc1ccc(Cl)cc1C(=O)Nc1ccc(OCC(=O)N2CCOCC2)cc1	CHRM5 PAM 18
O=C(NC(=S)N1CCCCC1c1cccnc1)c1ccc(Br)cc1 (centres undefined)	M4 PAM 15
Cc1nc2ccc(NC(=O)c3ccc(Cl)c(S(=O)(=O)N(C)c4ccccc4)c3)cc2s1	none
COc1ccc(C(CNc2ccc(S(=O)(=O)N3CCCC3)cc2[N+](=O)[O-])N2CCCC2)cc1 (centres undefined)	CHRM5 antagonist 32
Cc1ccc(S(=O)(=O)CCC(=O)OCC(=O)Nc2ccc(N3CCOCC3)cc2)cc1	none
CC(=O)N1CCN(C(=O)CCCNC(=O)c2ccc(Cl)cc2)CC1	none
c1ccc(Cn2nnc3c(N4CCCC4)ncnc32)cc1	M4 PAM 21
O=C(CNC(=O)c1ccco1)NCC(=O)OCc1cccc(Cl)c1	M4 PAM 44
CCC[C@H]1CN(c2ccc(Br)cc2)C(=O)[C@@H]1CC(=O)Nc1ccc(OC)cc1	none
Cc1ccc(/C=N/NC(=O)Cc2ccc(Cl)cc2)c(O)c1	none
O=C(/C=C/c1ccc([N+](=O)[O-])cc1)OCC(=O)N1CCCC1	none
Cc1cccc(N2CC(C(=O)Nc3ccc(N4CCOCC4)cc3)CC2=O)c1C (centres undefined)	none
COc1ccc(N/C(N)=N/c2nc(C)cc(C)n2)cc1	none
COc1ccc(C(CNC(=O)c2cccc(S(=O)(=O)N3CCc4ccccc43)c2)N(C)C)cc1 (centres undefined)	none
COCCCn1cc(CN2CC(N3CCCCC3)CS2(=O)=O)nn1 (centres undefined)	none
Cc1ccc(CN2CCNC2=O)cc1	M4 PAM 34.0
COc1cccc(N(C(=O)c2snc(C(N)=O)c2N)C(C(=O)NCc2ccccc2)c2ccc(O)cc2)c1 (centres undefined)	CHRM5 antagonist 30.9
COc1ccc(S(=O)(=O)N2CCC(C(=O)N[C@@H](C)C(=O)NC3CCCC3)CC2)cc1	CHRM5 PAM 32
CC1(C)ON=C(c2cccc(F)c2)NC1=O	none
CN(C)S(=O)(=O)N1CCc2ccc(NC(=O)C3CCCO3)cc2C1 (centres undefined)	M4 PAM 20
CCOC(=O)N1CCN(c2ccnc3cc(Cl)ccc23)CC1	CHRM4 antagonist 77
Cc1ccccc1C(=O)NC1CCN(Cc2nnnn2C2CCCC2)CC1	CHRM5 PAM 32
CC(C)N(CC#CC(O)(c1ccccc1)c1ccccc1)CCO	CHRM4 antagonist 42, CHRM5 antagonist 42
CC(C)[C@H]1COCCS(=O)(=O)N1Cc1ccccc1-c1ccc(F)cc1	none
CC(C)CCOc1cccc(OCC(=O)Nc2ccncc2)c1	CHRM5 antagonist 33
COc1ccc(NC(=S)NC(NC(=O)c2cccc(C)c2)C(Cl)(Cl)Cl)c([N+](=O)[O-])c1 (centres undefined)	none
CC(=O)c1ccc(NC(=S)NC(NC(=O)c2ccco2)C(Cl)(Cl)Cl)cc1 (centres undefined)	CHRM5 agonist 27.1
CCCCCCc1nc2ccccc2c(=O)n1N	none
O=C(Cn1c(=O)n(-c2cccc(Cl)c2)c(=O)n1CC(=O)N1CCCCC1)N1CCCCC1	none
CN(C(=O)COC(=O)CSc1ccccc1)c1c(N)n(Cc2ccccc2)c(=O)[nH]c1=O	none
